Source: ChEMBL document CHEMBL1149264, “Discovery of novel phenolic antioxidants as inhibitors of vascular cell adhesion molecule-1 expression for use in chronic inflammatory diseases” (J Med Chem, 2004)

Key:
[1] = Inhibition of TNF-alpha-stimulated VCAM1 expression in endothelial cells; format: functional, cell-based; conditions: Homo sapiens, Endothelial cell
[2] = tested on: Syrian golden hamster; assay: Effect on LDL level in hypercholesterolemic golden Syrian hamster; format: functional, Mesocricetus auratus; design: unit not given here
Summary of the method: (§1)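 Male golden Syrian hamsters (110-120 g), housed singly, given compound mixed into powdered chow at 150 mg/kg/d for two weeks. After an overnight fast and ketamine/xylazine i.p. anesthesia, blood was taken by cardiac puncture or abdominal aorta. Plasma was fractionated by FPLC and lipoprotein cholesterol measured enzymatically. Dunnett's test against controls.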

[3] = tested on: Syrian golden hamster; assay: Effect on HDL level in hypercholesterolemic golden Syrian hamster; format: functional, Mesocricetus auratus; design: unit not given here; summary of the method: as §1
[4] = Inhibition of LPS-induced TNFalpha secretion in human PBMN cells by ELISA; format: functional, cell-based
Summary of the method: (§2)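 Fresh cryopreserved human PBMCs at 1 million cells/mL in lymphocyte growth media-3 were pretreated with compound for 1 h, then stimulated with LPS 1 μg/mL for a further 2 h with compound present. Secreted TNF-α, IL-6 and IL-1β in conditioned media measured by human ELISA, in duplicate (mean ± SD). Experiments repeated at least three times.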

[5] = Inhibition of LPS-induced IL1-beta secretion in human PBMN cells by ELISA; format: functional, cell-based; summary of the method: as §2
[6] = Inhibition of LPS-induced IL6 secretion in human PBMN cells by ELISA; format: functional, cell-based; summary of the method: as §2
[7] = tested on: Mus musculus; assay: Inhibition of mBSA-induced paw-swelling in DTH BALB/c mouse model at 50 mg/kg, sc; format: functional; conditions: route subcutaneous
Summary of the method: (§3)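 Male BALB/c mice (20-25 g) sensitized on day 0 with intradermal abdominal mBSA (5 mg/mL)/Freund's complete adjuvant 1:1 emulsion. On day 7 challenged with mBSA in the right hind footpad, saline in the left. Compound given s.c. 24 h and 2 h before challenge; cyclosporin A 20 mg/kg as reference. Feet weighed 24 h post-challenge; swelling inhibition relative to vehicle group (100%). ANOVA with Fisher's PLSD.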

[8] = tested on: Mus musculus; assay: Inhibition of mBSA-induced paw-swelling in DTH BALB/c mouse model at 25 mg/kg, sc; format: functional; conditions: route subcutaneous; summary of the method: as §3
[9] = tested on: Rattus norvegicus; assay: Inhibition of paw edema in collagen 2-sensitized orally dosed rat model; format: functional, organism-based

| Structure (SMILES) | IC50 [1] [µM] | also measured |
| --- | --- | --- |
| CC(C)(Sc1cc(C(C)(C)C)c(O)c(C(C)(C)C)c1)Sc1ccc(C(C)(C)C)c(OC[C@@H](O)[C@@H](O)[C@@H](O)CO)c1C(C)(C)C | 13 | Activity [2]: 338; Activity [3]: 119 |
| CC(C)(Sc1cc(C(C)(C)C)c(O)c(C(C)(C)C)c1)Sc1ccc(C(C)(C)C)c(OC[C@@H](O)[C@H](O)CO)c1C(C)(C)C | 1 | IC50 [4]: 3.3 µM; IC50 [5]: 8 µM; IC50 [6]: 1.2 µM; inhibition in vivo at 50 mg/kg [7]: 58%; inhibition in vivo at 25 mg/kg [8]: 29% |
| CC(C)(Sc1cc(C(C)(C)C)c(O)c(C(C)(C)C)c1)Sc1ccc(C(C)(C)C)c(OC[C@@H](O)[C@@H](O)[C@@H](O)C(=O)O)c1C(C)(C)C | 35 | Activity [2]: 175; Activity [3]: 173 |
| CC(C)(Sc1cc(C(C)(C)C)c(O)c(C(C)(C)C)c1)Sc1ccc(C(C)(C)C)c(OCCCCC(=O)O)c1C(C)(C)C | 23 | – |
| CC(C)(Sc1cc(C(C)(C)C)c(O)c(C(C)(C)C)c1)Sc1ccc(C(C)(C)C)c(OCC(=O)NCCC(=O)O)c1C(C)(C)C | 6 | – |
| CC(C)(Sc1cc(C(C)(C)C)c(O)c(C(C)(C)C)c1)Sc1ccc(C(C)(C)C)c(OCC(=O)N[C@@H](CCC(=O)O)C(=O)O)c1C(C)(C)C | 75 | – |
| CC(=O)OCC(O)COc1c(C(C)(C)C)ccc(SC(C)(C)Sc2cc(C(C)(C)C)c(O)c(C(C)(C)C)c2)c1C(C)(C)C (stereo not given) | 41 | – |
| CC(C)(Sc1cc(C(C)(C)C)c(O)c(C(C)(C)C)c1)Sc1ccc(C(C)(C)C)c(O/C=C/C(=O)O)c1C(C)(C)C | 30 | – |
| CC(C)(Sc1cc(C(C)(C)C)c(O)c(C(C)(C)C)c1)Sc1ccc(C(C)(C)C)c(OC[C@H]2OC(O)[C@H](O)[C@@H]2O)c1C(C)(C)C (stereo not given in full) | 8 | – |
| CC(C)(Sc1cc(C(C)(C)C)c(O)c(C(C)(C)C)c1)Sc1cc(C(C)(C)C)c(OCC(=O)O)c(C(C)(C)C)c1 [CAMOBUCOL] | 10 | Activity [2]: 18; Activity [3]: 86; Activity [9]: Dose-dependent effect |
| CC(C)(Sc1cc(C(C)(C)C)c(O)c(C(C)(C)C)c1)Sc1ccc(C(C)(C)C)c(OC/C(N)=N/O)c1C(C)(C)C | 26 | – |
| CN(CC(=O)O)C(=O)COc1c(C(C)(C)C)ccc(SC(C)(C)Sc2cc(C(C)(C)C)c(O)c(C(C)(C)C)c2)c1C(C)(C)C | 7 | – |
| CC(C)(Sc1cc(C(C)(C)C)c(O)c(C(C)(C)C)c1)Sc1ccc(C(C)(C)C)c(OCC(CO)CO)c1C(C)(C)C | 13 | – |
| CC(=O)O[C@@H]1O[C@H](COc2c(C(C)(C)C)ccc(SC(C)(C)Sc3cc(C(C)(C)C)c(O)c(C(C)(C)C)c3)c2C(C)(C)C)[C@@H](OC(C)=O)[C@H](OC(C)=O)[C@H]1OC(C)=O | > 50 | – |
| CC(C)(Sc1cc(C(C)(C)C)c(O)c(C(C)(C)C)c1)Sc1ccc(C(C)(C)C)c(OCC(=O)NCC(=O)O)c1C(C)(C)C | 6 | – |
| CC(C)(Sc1cc(C(C)(C)C)c(O)c(C(C)(C)C)c1)Sc1ccc(C(C)(C)C)c(OCC(O)CNCC(=O)O)c1C(C)(C)C (stereo not given) | 16 | Activity [2]: 190; Activity [3]: 146 |
